Assay outcomes deposited in PubChem by several laboratories.
NPY Y2 blocker: antagonists of human neuropeptide Y receptor Y2. inhibition, % at 2.7 µM. 140,000 tested, 0.99% active. NPY-Y2 expressing cells, antagonist mode;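 note: 0% = vehicle with agonist challenge and 100% = reference antagonist with challenge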
Target sequence (P49146 whole entry, looked up): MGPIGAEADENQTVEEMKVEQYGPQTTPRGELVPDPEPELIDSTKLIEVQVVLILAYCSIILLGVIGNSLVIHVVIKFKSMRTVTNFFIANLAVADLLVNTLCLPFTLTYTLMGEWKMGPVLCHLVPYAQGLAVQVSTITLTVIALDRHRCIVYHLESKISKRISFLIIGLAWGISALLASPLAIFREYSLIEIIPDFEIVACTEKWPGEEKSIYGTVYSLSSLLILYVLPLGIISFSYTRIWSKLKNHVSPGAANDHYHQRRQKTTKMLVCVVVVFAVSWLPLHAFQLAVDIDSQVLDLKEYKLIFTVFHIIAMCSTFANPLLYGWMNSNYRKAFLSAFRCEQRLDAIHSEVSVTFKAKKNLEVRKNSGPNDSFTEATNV
NPY-Y1 PAM-ag: human NPY-Y1 potentiation or agonism, primary screen; NPY-Y1 expressing cells, potentiator/agonist activation; activation, % at 3.6 µM; 220,000 tested, 0.37% active; in the data active = activation above about 33%, passing the limit was not always enough;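 note: cells stimulated with NPY at EC10 then isoproterenol at EC100; 0% = low agonist plus stimulus and 100% = saturating agonist plus stimulus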
EP2 modulator: modulates human prostaglandin E2 receptor EP2 signaling | induction, % at 25 µM | EP2-expressing cells, cAMP HTRF FRET, PGE2 co-stimulation | 260,000 tested, 0.83% active;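 active = compounds whose cAMP rise, as percent of the full-agonist control response, exceeds 60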;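 note: rat C6 glioma line stably carrying human EP2 under a CMV promoter; the protocol text gives 20 µM as final concentration; 100% = response of wells given 1 µM PGE2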
Target sequence (P43116 whole entry, looked up): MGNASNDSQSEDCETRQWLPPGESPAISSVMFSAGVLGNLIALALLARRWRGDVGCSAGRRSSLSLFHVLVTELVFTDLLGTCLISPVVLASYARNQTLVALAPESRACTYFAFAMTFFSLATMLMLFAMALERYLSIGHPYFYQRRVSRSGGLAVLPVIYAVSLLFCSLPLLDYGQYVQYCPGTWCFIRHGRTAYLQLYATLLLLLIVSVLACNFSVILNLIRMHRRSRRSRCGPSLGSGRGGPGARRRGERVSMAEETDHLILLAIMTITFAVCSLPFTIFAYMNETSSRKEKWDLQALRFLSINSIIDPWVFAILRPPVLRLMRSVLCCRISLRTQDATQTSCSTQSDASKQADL
NPY-Y1 antag: blocks the human neuropeptide Y Y1 receptor | 200,000 tested, 1% active | HEK293-CNG Y1 cells, membrane potential fluorescence; NPY at EC95, then isoproterenol | P25929 | inhibition, % at 3.6 µM;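 active = inhibition above the campaign mean inhibition of all tested compounds plus 3 SD, cut at about 20% in these data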;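 note: 0% = DMSO wells given NPY plus isoproterenol and 100% = isoproterenol alone without NPY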
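material = HEK293 cells with Y1 receptor plus CNG channel | also added = NPY 25 nM then isoproterenol 1 µM plus Ro 20-1724 25 µM | schedule = dye 3 h, compound 60 min room temperature, stimulation 45 min | measured by = membrane potential fluorescence | benchmarks = high control isoproterenol alone, low control NPY with isoproterenol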
NPY-Y2 PAM-ag: potentiators or agonists of human neuropeptide Y receptor Y2. activation, % at 3.6 µM. AID 1359. cells expressing NPY-Y2, potentiator/agonist read-out. P49146. 220,000 tested, 0.45% active; in the data active = activation above about 27%;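 note: cells stimulated with NPY near EC25 plus isoproterenol at EC100; 0% = vehicle plus submaximal agonist and 100% = vehicle plus saturating agonist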
EP2 antag: inhibitors of human EP2 prostaglandin E2 receptor. P43116. C6 glioma cells expressing human EP2, cAMP TR-FRET; cells stimulated with saturating PGE2. inhibition, % at 25 µM. 260,000 tested, 0.52% active;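 active = percent inhibition above 40 after rounding to a whole number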;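 note: rat C6 glioma host cells with rolipram phosphodiesterase inhibitor present; the protocol text gives 20 µM as final concentration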
NPY-Y1 ant conf: human NPY-Y1 antagonism, confirmation; HEK293-CNG NPY-Y1, membrane potential fluorescence, cAMP; NPY challenge against isoproterenol-raised cAMP; inhibition, % at 3.6 µM; 1,200 tested, 21% active; shares compounds with NPY-Y1 antag; in the data active = inhibition above about 20%;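 note: 0% = vehicle with agonist plus stimulus and 100% = stimulus alone without agonist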
NPY2 antag ctr: antagonizes human NPY-Y2, counter-screen to NPY-Y1 antagonists. shares compounds with NPY-Y1 antag. AID 1255. HEK293 NPY-Y2 CNG membrane potential fluorescence, antagonism; cells given NPY, then isoproterenol. 1,200 tested, 28% active. inhibition, % at 3.6 µM;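 note: 0% = DMSO with agonist challenge and 100% = reference antagonist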
* = called active by the depositor; . = not tested or not shown; ! = not confirmed by another sample. Sampled rows, rich in hits. Any-hit rate of the full collection: about 2.8%. Cut-off read from the data, not from the text of the source, unless noted: active = inhibition above about 17%; inactive = the rest.

SMILES | NPY Y2 blocker | NPY-Y1 PAM-ag | EP2 modulator | NPY-Y1 antag | NPY-Y2 PAM-ag | EP2 antag | NPY-Y1 ant conf | NPY2 antag ctr
CCn1c(SCC(=O)Nc2cccc(NC(=O)c3ccc(Cl)cc3)c2)nnc1-c1cccnc1 | . | . | 17 | . | . | 4 | . | .
Cc1ccc(NC(=S)NCCN(C2CCCCC2)C2CCCC2)cc1 | . | -26 | -2 | 13 | -18 | 9 | . | .
COc1ccccc1CNC(=O)c1c(N)n(CCCN2CCOCC2)c2nc3ccccc3nc12 | 14 | -12 | 13 | 23* | -5 | . | 9 | 7
CC1CCN(CCCNC(=O)C2CCN(S(=O)(=O)N3CCCCC3)CC2)CC1 | -1 | -11 | -15 | -1 | 19 | 19 | . | .
CCCC(C)C(=O)Nc1nc(C)c(-c2csc(Nc3ccccc3OC)n2)s1 (stereo not drawn) | 9 | 2 | 5 | 24* | -14 | 15 | 13 | 6
O=C(CSc1nc2sc3c(c2c(=O)[nH]1)CCCC3)Nc1cccc(F)c1 | . | . | 9 | . | . | 3 | . | .
COc1ccccc1NC(=S)N(Cc1ccccc1)Cc1cccs1 | . | -3 | 59 | 27* | 2 | 5 | 9 | 10
COc1ccc(NC(=O)c2cc3sccc3n2Cc2ccccc2)cc1OC | . | . | 11 | . | . | 7 | . | .
CCC(=O)Nc1ccc(NC(=O)c2ncoc2-c2ccc(F)cc2)cc1C | . | . | -23 | . | . | 12 | . | .
COC(=O)CCSC(=S)c1cc2c([nH]1)CCCC2 | . | . | 29 | . | . | 15 | . | .
COc1c(-c2coc3cc4c(cc3c2=O)CC(OC(C)=O)C(C)(C)O4)ccc2c1C=CC(C)(C)O2 (stereo not drawn) | . | . | 14 | . | . | 12 | . | .
COc1cccc(Cn2c3cc(C)sc3c3cnn(Cc4ccccn4)c(=O)c32)c1 | . | . | 51 | . | . | . | . | .
CCCn1c(C(=O)OC)cc2c1ccn2-c1ccc(F)cc1 | 9 | -18 | 34 | 55* | -16 | 2 | 18 | 16
O=C(Nc1ccc(F)cc1)c1sccc1SCc1cccc(C(F)(F)F)c1 | 13 | -15 | 43 | 25* | -32 | 7 | 9 | 10
Cc1ccc2nc(NC(=O)CNS(=O)(=O)c3ccc(Br)s3)sc2c1 | 13 | -42 | -14 | 20* | -19 | 9 | 7 | 11
O=C(NN=C1CCCCC1)c1ccccc1OCc1ccc(F)cc1 | 5 | -52 | 19 | 30* | -44 | 7 | -2 | 3
CCNC(=S)N(CCN(C)C)Cc1cc2cc(OC)ccc2[nH]c1=O | . | . | -7 | . | . | 7 | . | .
CCC(C)(C)n1nnnc1C(c1ccc(C)cc1)N1CCSCC1 (stereo not drawn) | 16 | 13 | -6 | 24* | -14 | 7 | 13 | 5
COC(=O)c1ccccc1NC(=O)COC(=O)c1ccccc1N=Nc1ccc(N(C)C)cc1 | -2 | 14 | 19 | 1 | 14 | 8 | . | .
Cc1cccc2nc(-c3cccnc3)c(NCCC(C)C)n12 | . | 0 | 59 | 22* | -7 | 5 | 14 | 10
CC1(C)CC(=O)C=C(NNC(=O)OC(C)(C)C)C1 | . | -13 | 21 | 22* | -5 | 7 | -2 | 1
Cn1c(C(=O)N(Cc2ccccc2)Cc2cccs2)cc2sccc21 | 7 | -25 | 65*! | 21* | -18 | 3 | 6 | 5
CC1CCN(CCCNC(=O)c2cn(C)c3ccc(S(=O)(=O)N4CCCC4)cc3c2=O)CC1 | 1 | 3 | 6 | 28* | 0 | 4 | -2 | 1
COc1ccc(Nc2nc(N)nc(C3CCCCC3=O)n2)cc1 (stereo not drawn) | . | . | -20 | . | . | 7 | . | .
O=C(CSc1nc(-c2cccs2)cc(C(F)(F)F)n1)NCCN1CCOCC1 | . | . | -37 | . | . | 14 | . | .
SMILES | NPY Y2 blocker | NPY-Y1 PAM-ag | EP2 modulator | NPY-Y1 antag | NPY-Y2 PAM-ag | EP2 antag | NPY-Y1 ant conf | NPY2 antag ctr
COc1ccccc1-c1cc(C(F)(F)F)nc(S(=O)(=O)CCCC(=O)N2CCCCC2C)n1 (stereo not drawn) | 0 | -68 | 50 | 25* | -15 | 12 | 14 | 44*
COc1cc(NC(=O)C2COc3ccccc3O2)c(OC)cc1Cl (stereo not drawn) | 13 | -94 | 55 | 31* | -33 | 10 | 10 | 12
O=C(O)C1CCC(Cn2c(SCc3cc(=O)n4cc(Br)ccc4n3)nc3ccsc3c2=O)CC1 (stereo not drawn) | . | -26 | 43 | 26* | -37 | 33 | 80* | 87*
CCS(=O)(=O)N1Cc2ccccc2CC1C(=O)NCC12CC3CC(CC(C3)C1)C2 (stereo not drawn) | 6 | -10 | 8 | 17 | -24 | 2 | . | .
Cc1ccccc1CC1(CO)CCCN(C(=O)c2ccccc2N(C)C)C1 (stereo not drawn) | . | 13 | -1 | 28* | -7 | 7 | 5 | 6
CC(C)C(c1nnnn1C1CCCCC1)N(CCO)Cc1cc2cc3c(cc2[nH]c1=O)OCCO3 (stereo not drawn) | . | . | 0 | . | . | 7 | . | .
Cc1ccc(S(=O)(=O)Cc2ccccc2Cl)cc1 | -1 | 1 | 6 | 2 | 10 | 11 | . | .
Clc1cccc(Cl)c1CSc1nnc(/C=C/c2ccccc2)o1 | 16 | -40 | -14 | 23* | -39 | . | 16 | 16
COC(=O)CSC1=C(C#N)C(c2ccc(OC)cc2)CC(=O)N1 (stereo not drawn) | . | . | -15 | . | . | 5 | . | .
COc1cc2c(cc1OC)-c1cc(N3CCc4ccccc43)nc(=O)n1CC2 | . | -17 | 23 | . | -27 | 6 | . | .
COc1ccc(Nc2ccc(C(=O)O)cc2[N+](=O)[O-])cc1 | 6 | -21 | 0 | 22* | 3 | 8 | 4 | 9
Cc1[nH]c2ccccc2c1SCC(=O)O | 3 | -4 | 23 | 5 | 5 | 16 | . | .
COc1cnc(-c2ccccn2)nc1Oc1ccc(Cl)c2ccccc12 | 15 | -48 | 0 | 25* | -61 | . | 15 | 22*
Cc1cc(NC(=O)c2c(F)cccc2F)n(-c2nc3ccccc3[nH]2)n1 | 8 | -17 | 53 | -1 | -6 | 4 | . | .
O=C(O)CC/C(=C\c1ccc(N2CCOCC2)c([N+](=O)[O-])c1)c1nc2ccccc2s1 | . | -54 | -4 | 41* | -40 | 1 | 54* | 79*
Cc1ccc(N(C(=O)Cn2nnc(-c3ccc(C)o3)n2)C(C(=O)NC(C)(C)C)c2ccc(C)o2)cc1 (stereo not drawn) | . | . | 8 | . | . | 14 | . | .
O=C1CCc2cc(OCCCCc3nnnn3C3CCCCC3)ccc2N1 | 7 | -70 | 17 | 43*! | -21 | 10 | 26* | 46*
Cc1cc(=O)n2[nH]c(NC(=O)c3cccs3)nc2n1 | . | . | 42 | . | . | 7 | . | .
Cc1ccc(C2C3=C(CC(C)(C)CC3=O)NC3=C2C(=O)c2ccccc23)cc1 (stereo not drawn) | 7 | -16 | -30 | 22* | -7 | 18 | 14 | 18*
CCC1(C(=O)c2ccccc2)C(c2ccc([N+](=O)[O-])cc2)C1(C(=O)OC)C(=O)OC (stereo not drawn) | 9 | -34 | 47 | 22* | -8 | 7 | 7 | 4
